ChEMBL document CHEMBL4842325, “Lanosterol 14α-demethylase (CYP51)/histone deacetylase (HDAC) dual inhibitors for treatment of Candida tropicalis and Cryptococcus neoformans infections” (Eur J Med Chem, 2021)
In brackets after ≈: the same amount, converted by molar mass. Activity calls are given as the source filed them. No cut-off for these calls is given here.

Tests used:
Candida tropicalis [1] = experiment: Antifungal activity against fluconazole-resistant Candida tropicalis 5008 assessed as inhibition of cell proliferation at 8 ug/ml measured for 48 hrs by time growth curve assay; type: functional, organism-based; conditions: dose 8.0 µg/ml
Method in brief: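 Exponential-phase cells from YEPD resuspended in 3 mL fresh RPMI 1640 at 1 × 10⁵ cells/mL (C. tropicalis 5008) or 1 × 10⁶ cells/mL (C. neoformans H99). Compound at several concentrations; cultures shaken at 240 rpm, 30 °C. Growth read as OD₆₃₀ at 0, 6, 12, 24, 36 and 48 h. Done in triplicate.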

Candida tropicalis [2] = experiment: Inhibition of CYP51 in Candida tropicalis 5008 assessed as eburicol level at 4 ug/ml by GC-MS analysis; parameters: scale not given: the % may be the effect or the level left; conditions: dose 4.0 µg/ml
Candida tropicalis [3] = experiment: microbe, parasite or virus in culture; type: functional; conditions: 5008, time 48 hrs
Cryptococcus neoformans [4] = experiment: microbe, parasite or virus in culture; type: functional; conditions: H99, time 72 hrs
Candida tropicalis [5] = experiment: Antifungal activity against Candida tropicalis 5008 infected in ICR mouse model assessed as reduction in fungal burden in kidney at 20 mg/kg, po administered once a day for 5 days; type: functional; conditions: time 5 day
Method in brief: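 ICR mice given cyclophosphamide 100 mg/kg ip 24 h before infection, then infected iv with 1 × 10⁵ CFU C. tropicalis 5008 on day 0. Treatment started 24 h post infection: oral dosing once daily for 5 consecutive days, with saline and fluconazole control groups. Mice euthanized day 6. Kidney homogenates plated on SDA at 35 °C for 48 h and colonies counted for fungal burden. ANOVA between groups.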

Cryptococcus neoformans [6] = experiment: Downregulation of CAP10 gene expression in Cryptococcus neoformans H99 at 2 ug/ml measured after 24 hrs by qRT-PCR analysis; type: functional; conditions: dose 2.0 µg/ml
Method in brief: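 Exponential-phase C. neoformans H99 inoculated into 50 mL YPD with compound. Incubated 35 °C for 24 h, then cultures ground in liquid nitrogen for RNA isolation. Transcript levels of capsule-associated genes quantified by RT-qPCR. Three independent experiments, mean ± SD, t-test.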

Cryptococcus neoformans [7] = experiment: Inhibition of capsule formation in Cryptococcus neoformans H99 assessed as reduction in capsule size at 40 to 50 ug/ml incubated for 24 hrs by laser scanning confocal microscopic analysis; type: functional; conditions: dose 40-50 µg/ml
Method in brief: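 Exponential C. neoformans H99 resuspended in PBS at 1 × 10⁷ cells/mL. Cells cultured in DMEM with FBS and compound at 37 °C under 10% CO₂ for 24 h, with an untreated control. Stained with India ink and imaged by laser scanning confocal microscopy at 63×, 10 random fields. Whole-cell and cell-body diameters measured to derive capsule size.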

Candida tropicalis [8] = experiment: Antifungal activity against Candida tropicalis 5008 assessed as inhibition of fungal filamentation by measuring reduction in hyphae formation at 1 ug/ml incubated for 7 hrs by cell inverted imaging microscopic analysis; type: functional, organism-based; conditions: dose 1.0 µg/ml
Method in brief: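 C. tropicalis 5008 from exponential YEPD culture diluted in spider medium to 1 × 10⁵ CFU/mL. Compound added at several concentrations, with fluconazole as positive drug. Incubated 37 °C for 7 h, then morphology compared with the no-drug group by live-cell inverted microscopy.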

Candida albicans = experiment: Antifungal activity against fluconazole-sensitive Candida albicans 10061 assessed as inhibition of fungal growth; type: functional
Candida tropicalis [9] = experiment: Downregulation of MDR1 mRNA expression in Candida tropicalis 5008 at 4 ug/ml measured after 24 hrs by qRT-PCR analysis; type: functional; conditions: dose 4.0 µg/ml
Method in brief: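 Exponential-phase C. tropicalis 5008 inoculated into 10 mL YPD with compound at several concentrations, DMSO as blank control. Incubated 35 °C for 24 h. Total RNA isolated on columns and reverse-transcribed. Real-time RT-PCR with ACT1 as internal control. Mean of 3 independent assays ± SD.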

[10] = Inhibition of HDAC in Candida tropicalis 5008 using Boc-Lys(Ac)-AMC as substrate preincubated with protoplast for 12 hrs followed by incubation with substrate for 6 hrs by fluorimetric assay
Method in brief: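 Whole-cell assay on C. tropicalis 5008, 100 mg wet weight of exponential-phase cells. Cell wall removed with snailase to give protoplasts, which were dispersed in PBS. Protoplasts incubated with compound at 35 °C for 12 h. Boc-Lys(Ac)-AMC then added to a final 30 µM and incubated 37 °C for 6 h. Stop solution added, 37 °C for 2 h. Fluorescence read at Ex 360/Em 460 nm and converted to HDAC inhibition rate.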

Compound: O=C(CCCCCCCOc1ccc(CN2CCN(CC(O)(Cn3cncn3)c3ccc(F)cc3F)CC2)cc1)NO (stereo unspecified)
- Activity (Candida tropicalis [1]): Active
- Activity (Candida tropicalis [2]): 69.3%
- MIC80 (Candida tropicalis [3]): 0.5 µg/mL (≈ 0.852 µM)
- MIC80 (Cryptococcus neoformans [4]): 0.5 µg/mL (≈ 0.852 µM)
- log(activity) (Candida tropicalis [5]): 0.7
- inhibition (Cryptococcus neoformans [6]): Active
- inhibition (Cryptococcus neoformans [7]): Active
- Activity (Candida tropicalis [8]): Active
- MIC80 (Candida albicans): 16 µg/mL (≈ 27.3 µM)
- inhibition (Candida tropicalis [9]): Active
- IC50 [10]: 2380 nM
